Experiments:
[1] = biological target: T1, TLR7 (Homo sapiens, UniProt Q9NYK1); test: TLR7 antagonism reporter gene assay; type: cell-based
T1 sequence (Q9NYK1 27-1049): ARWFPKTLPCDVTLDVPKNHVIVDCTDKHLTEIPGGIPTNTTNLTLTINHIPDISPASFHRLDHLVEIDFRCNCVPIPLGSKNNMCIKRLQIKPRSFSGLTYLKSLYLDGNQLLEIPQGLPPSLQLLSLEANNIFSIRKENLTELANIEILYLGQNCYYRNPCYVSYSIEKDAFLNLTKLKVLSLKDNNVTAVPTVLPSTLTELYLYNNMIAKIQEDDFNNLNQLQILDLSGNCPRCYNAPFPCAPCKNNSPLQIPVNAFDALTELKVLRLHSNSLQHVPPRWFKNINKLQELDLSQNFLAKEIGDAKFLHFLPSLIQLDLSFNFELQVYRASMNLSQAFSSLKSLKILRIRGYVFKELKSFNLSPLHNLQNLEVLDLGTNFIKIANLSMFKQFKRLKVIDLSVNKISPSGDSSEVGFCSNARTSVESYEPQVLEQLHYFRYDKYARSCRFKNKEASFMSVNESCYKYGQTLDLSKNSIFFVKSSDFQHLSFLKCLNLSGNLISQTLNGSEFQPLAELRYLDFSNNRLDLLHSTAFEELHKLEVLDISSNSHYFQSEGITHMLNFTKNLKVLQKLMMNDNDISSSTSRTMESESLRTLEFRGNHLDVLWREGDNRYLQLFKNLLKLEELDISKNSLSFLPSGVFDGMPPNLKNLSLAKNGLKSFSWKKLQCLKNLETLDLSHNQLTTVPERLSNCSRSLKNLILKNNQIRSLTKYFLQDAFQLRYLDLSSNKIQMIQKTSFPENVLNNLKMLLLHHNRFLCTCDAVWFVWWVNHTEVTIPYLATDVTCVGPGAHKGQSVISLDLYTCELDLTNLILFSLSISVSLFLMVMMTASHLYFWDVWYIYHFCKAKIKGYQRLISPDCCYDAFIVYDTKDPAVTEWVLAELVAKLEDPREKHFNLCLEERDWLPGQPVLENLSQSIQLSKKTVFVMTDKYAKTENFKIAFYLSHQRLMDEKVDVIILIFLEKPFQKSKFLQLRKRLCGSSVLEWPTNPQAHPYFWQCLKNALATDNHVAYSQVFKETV
In short: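 HEK-Blue-7 cells (HEK293 stably expressing TLR7 plus NF-κB/AP-1-driven secreted alkaline phosphatase reporter) were kept in selection medium with zeocin and normocin and grown to confluency. They were stimulated with gardiquimod at 1 μg/mL, or 250 ng/mL for Schild analysis, with serially diluted test compound (top 250 μM) added concurrently. After overnight incubation, supernatant sAP was read with chromogen at 620 nm. Replicates were duplicate or quadruplicate.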

[2] = biological target: T2, TLR8 (Homo sapiens, UniProt Q9NR97); test: TLR8 antagonism reporter gene assay; type: cell-based
T2 sequence (Q9NR97 27-1041): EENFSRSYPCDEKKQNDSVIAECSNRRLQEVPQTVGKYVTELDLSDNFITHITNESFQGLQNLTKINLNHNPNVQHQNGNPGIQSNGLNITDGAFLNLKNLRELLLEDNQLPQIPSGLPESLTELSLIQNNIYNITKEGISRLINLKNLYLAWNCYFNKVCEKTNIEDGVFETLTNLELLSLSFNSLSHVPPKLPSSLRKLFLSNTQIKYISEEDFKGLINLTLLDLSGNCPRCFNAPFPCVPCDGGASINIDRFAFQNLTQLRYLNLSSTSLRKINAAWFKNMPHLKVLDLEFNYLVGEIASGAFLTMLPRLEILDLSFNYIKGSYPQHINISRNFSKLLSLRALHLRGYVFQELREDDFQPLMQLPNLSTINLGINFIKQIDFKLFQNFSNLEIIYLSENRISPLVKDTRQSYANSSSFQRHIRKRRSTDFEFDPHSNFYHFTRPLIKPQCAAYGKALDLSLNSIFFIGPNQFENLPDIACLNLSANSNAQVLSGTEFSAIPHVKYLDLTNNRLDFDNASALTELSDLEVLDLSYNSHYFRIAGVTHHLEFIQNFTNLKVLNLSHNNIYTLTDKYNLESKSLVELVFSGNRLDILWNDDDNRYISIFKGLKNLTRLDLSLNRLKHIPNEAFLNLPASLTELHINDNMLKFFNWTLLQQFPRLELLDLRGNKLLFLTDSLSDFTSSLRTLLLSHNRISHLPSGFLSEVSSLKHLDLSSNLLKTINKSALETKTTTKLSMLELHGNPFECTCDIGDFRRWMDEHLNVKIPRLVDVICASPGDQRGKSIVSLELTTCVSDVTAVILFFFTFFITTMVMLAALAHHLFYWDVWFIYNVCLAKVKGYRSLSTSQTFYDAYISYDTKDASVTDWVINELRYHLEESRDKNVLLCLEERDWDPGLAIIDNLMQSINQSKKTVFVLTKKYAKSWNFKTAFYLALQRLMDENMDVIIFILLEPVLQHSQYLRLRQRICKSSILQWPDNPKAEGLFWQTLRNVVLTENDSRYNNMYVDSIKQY

Row | Compound | IC50 [1] [µM] | also measured
1 | CC(C)(O)Cn1c(-c2ccccc2)nc2c3ccccc3ncc21 [Compound 4b, 2-methyl-1-(2-phenyl-3H-imidazo[4,5-c]quinolin-3-yl)propan-2-ol] | > 250 | 
2 | CC(C)(O)Cn1c(C2CCCCC2)nc2c3ccccc3ncc21 [Compound 4c] | > 250 | 
3 | COc1ccc(Cn2c(-c3ccccc3)nc3c4ccccc4ncc32)cc1 [Compound 5b, 3-(4-methoxybenzyl)-2-phenyl-3H-imidazo[4,5-c]quinoline] | > 250 | IC50 [2]: > 250 µM
4 | CCNCc1nc2c3ccccc3ncc2n1CCCO [Compound 6a, 3-(2-((ethylamino)methyl)-3H-imidazo[4,5-c]quinolin-3-yl)propan-1-ol] | > 250 | IC50 [2]: > 250 µM
5 | C#CCn1c(CCCCCCCCC)nc2c3ccccc3ncc21 [Compound 7d] |  | TLR7-inhibitory activity [1]: low micromolar TLR7-inhibitory activity
6 | CCCCCCCCCc1nc2c3ccccc3ncc2n1C [Compound 8d] |  | TLR7-inhibitory activity [1]: low micromolar TLR7-inhibitory activity
7 | CCNCc1nc2c3ccccc3[n+]([O-])cc2n1CC(C)(C)O [Compound 10, 2-((ethylamino)methyl)-3-(2-hydroxy-2-methylpropyl)-3H-imidazo[4,5-c]quinoline 5-oxide] | > 250 | 
8 | CCNCc1nc2c3ccccc3nc(NC(=O)c3ccccc3)c2n1CC(C)(C)O [Compound 11, N-(2-((ethylamino)methyl)-3-(2-hydroxy-2-methylpropyl)-3H-imidazo[4,5-c]quinolin-4-yl)benzamide] | > 250 | 
9 | COc1ccc(Cn2c(-c3ccccc3)nc3c4ccccc4[n+](Cc4ccc(OC)cc4)cc32)cc1 [Compound 12, 3,5-bis(4-methoxybenzyl)-2-phenyl-3H-imidazo[4,5-c]quinolin-5-ium] |  | Mode of inhibition by Schild analyses ([1]; agonist gardiquimod 1 μg/mL and 250 ng/mL): competitive
